Data published in ChEMBL document CHEMBL3860024, “New cinnamic - N-benzylpiperidine and cinnamic - N,N-dibenzyl(N-methyl)amine hybrids as Alzheimer-directed multitarget drugs with antioxidant, cholinergic, neuroprotective and neurogenic properties” (Eur J Med Chem, 2016).
Activity calls are given as the source filed them. No cut-off for these calls is given here.

Key:
Cholinesterase [1] = target: T1, Cholinesterase (Homo sapiens, UniProt P06276); test: Inhibition of human serum BuChE using butyrylthiocholine as substrate preincubated for 5 mins followed by substrate addition measured for 5 mins by Ellman's method
Procedure, shortened: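 Spectrophotometric Ellman assay with butyrylcholinesterase from human serum, with donepezil as reference. IC50 is reported in µM as mean ± SEM, n = 5.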

Acetylcholinesterase [2] = target: T2, Acetylcholinesterase (Homo sapiens, UniProt P22303); test: Inhibition of human recombinant AChE using acetylthiocholine iodide as substrate preincubated for 5 mins followed by substrate addition measured for 5 mins by Ellman's method
[3] = Antioxidant activity assessed as AAPH free radical scavenging activity by measuring trolox equivalent by oxygen radical absorbance capacity method; type: functional
Procedure, shortened: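 Oxygen radical absorbance capacity (ORAC) assay with trolox as the standard. Fluorescence was read on a plate reader with 485-P excitation and 520-P emission filters. Values are expressed as trolox equivalents, mean ± SEM (n = 5).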

[4] = target: T3, Amine oxidase [flavin-containing] B (Homo sapiens, UniProt P27338); test: Inhibition of human recombinant MAOB at 100 uM using p-tyramine as substrate incubated for 15 mins by fluorimetric method; settings: 0.25 h
T3 sequence (P27338 whole entry): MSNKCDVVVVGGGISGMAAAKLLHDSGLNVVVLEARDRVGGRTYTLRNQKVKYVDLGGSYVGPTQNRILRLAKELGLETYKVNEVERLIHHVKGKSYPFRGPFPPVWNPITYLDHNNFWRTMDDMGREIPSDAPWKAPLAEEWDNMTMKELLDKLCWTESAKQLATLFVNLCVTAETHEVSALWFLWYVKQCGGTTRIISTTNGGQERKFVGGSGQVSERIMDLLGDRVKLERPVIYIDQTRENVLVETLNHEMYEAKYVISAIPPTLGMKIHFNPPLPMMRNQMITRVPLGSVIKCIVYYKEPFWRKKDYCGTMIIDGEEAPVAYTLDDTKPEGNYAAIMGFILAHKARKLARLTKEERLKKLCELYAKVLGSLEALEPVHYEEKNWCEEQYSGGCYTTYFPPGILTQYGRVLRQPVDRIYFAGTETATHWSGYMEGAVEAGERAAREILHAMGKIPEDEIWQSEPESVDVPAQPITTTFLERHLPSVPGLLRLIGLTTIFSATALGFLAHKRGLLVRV
Procedure, shortened: (§1)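 Recombinant hMAO-A or hMAO-B (baculovirus-infected BTI insect cells), amount set to oxidize 165 pmol p-tyramine/min, preincubated with compound 15 min at 37 °C. Reaction started with Amplex Red, 1 U/mL horseradish peroxidase and 1 mM p-tyramine. Resorufin fluorescence read at 37 °C (ex 545/em 590 nm), minus enzyme-free phosphate-buffer background.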

[5] = target: T4, Amine oxidase [flavin-containing] A (Homo sapiens, UniProt P21397); test: Inhibition of human recombinant MAOA using p-tyramine as substrate incubated for 15 mins by fluorimetric method
T4 sequence (P21397 whole entry): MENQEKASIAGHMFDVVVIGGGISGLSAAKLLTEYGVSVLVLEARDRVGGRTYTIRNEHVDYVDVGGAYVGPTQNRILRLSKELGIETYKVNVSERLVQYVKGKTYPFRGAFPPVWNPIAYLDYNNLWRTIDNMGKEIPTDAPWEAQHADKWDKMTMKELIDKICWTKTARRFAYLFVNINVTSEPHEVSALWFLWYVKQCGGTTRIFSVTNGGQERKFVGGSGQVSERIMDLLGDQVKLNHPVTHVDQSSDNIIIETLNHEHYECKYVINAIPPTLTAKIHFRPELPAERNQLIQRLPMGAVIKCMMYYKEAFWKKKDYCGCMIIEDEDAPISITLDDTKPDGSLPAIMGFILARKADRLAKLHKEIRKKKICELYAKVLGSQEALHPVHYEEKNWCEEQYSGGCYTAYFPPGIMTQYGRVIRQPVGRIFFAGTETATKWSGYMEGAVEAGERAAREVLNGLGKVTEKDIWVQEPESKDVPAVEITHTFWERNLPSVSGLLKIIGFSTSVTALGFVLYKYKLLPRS

[6] = target: T3, Amine oxidase [flavin-containing] B
Neural stem cell [7] = test: (§2) Induction of differentiation of C57BL/6 mouse subgranular zone-derived neural stem cell into neuronal phenotype assessed as increase in level of MAP2 expressing cells in neurosphere at 10 uM preincubated for 7 days followed by cell attachment onto poly-L-lysine-coated coverslip in presence of serum and absence of exogenous growth factor for 3 days by DAPI staining-based florescence microscopy; type: functional
Procedure, shortened: (§3)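 Adult (3-month) male C57BL/6 mouse SGZ dentate gyrus neural stem cells grown as neurospheres for 7 days with compound (10 µM). Then adhered on 100 μg/mL poly-L-lysine coverslips for 3 more days with serum, without exogenous growth factors, compound present. Immunocytochemistry for β-III-tubulin (TuJ) and MAP-2 with Alexa-fluor secondaries and DAPI nuclei, imaged by fluorescence microscopy, inner and distal neurosphere areas.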

Neural stem cell [8] = test: as §2, with “beta-3 tubulin” for “MAP2”; type: functional; procedure, shortened: as §3
[9] = target: T4, Amine oxidase [flavin-containing] A; test: Inhibition of human recombinant MAOA at 100 uM using p-tyramine as substrate incubated for 15 mins by fluorimetric method; settings: 0.25 h; procedure, shortened: as §1
Cholinesterase [10] = target: T1, Cholinesterase; test: Inhibition of human serum BuChE at 10 uM using butyrylthiocholine as substrate preincubated for 5 mins followed by substrate addition measured for 5 mins by Ellman's method relative to control
Procedure, shortened: (§4)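 Spectrophotometric Ellman assay with recombinant human AChE or BuChE from human serum. Percent inhibition is given at a single concentration of 10 µM. Results are mean ± SEM, n = 5.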

Acetylcholinesterase [11] = target: T2, Acetylcholinesterase; test: Inhibition of human recombinant AChE at 10 uM using acetylthiocholine iodide as substrate preincubated for 5 mins followed by substrate addition measured for 5 mins by Ellman's method relative to control; procedure, shortened: as §4
[12] = target: Beta-secretase 1 (Homo sapiens) (UniProt P56817); test: Inhibition of human BACE1 at 10 uM using Rh-EVNLDAEFK-Quencher as substrate after 60 mins by FRET assay relative to control
Procedure, shortened: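 FRET-based assay on human recombinant BACE-1, run per the manufacturer's protocol; compounds tested at 10 μM, read as percent inhibition.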

[13] = Potentiation of rotenone/oligomycin A-induced mitochondrial oxidative stress in human SH-SY5Y cells at 0.1 to 3 uM after 24 hrs by MTT assay; type: ADME, cell-based
Procedure, shortened: (§5)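 SH-SY5Y cells, passage <13, were seeded at 8x10^4/well for 2 days. Then co-incubated 24 h with compound (0.1, 0.3, 1, 3 µM) plus rotenone 30 µM/oligomycin A 10 µM in F-12/EMEM with 1% FBS; 0.1% DMSO vehicle and 10 nM melatonin control. MTT 0.5 mg/ml final, 2 h at 37 °C, formazan in DMSO read at 540 nm. Normalized to untreated control; triplicates of ≥3 cultures, mean ± SEM.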

SH-SY5Y = test: Neuroprotective activity against rotenone/oligomycin A-induced mitochondrial oxidative stress in human SH-SY5Y cells assessed as increase in cell viability at 0.3 uM after 24 hrs by MTT assay relative to control; type: functional; procedure, shortened: as §5

T2 sequence (P22303 whole entry): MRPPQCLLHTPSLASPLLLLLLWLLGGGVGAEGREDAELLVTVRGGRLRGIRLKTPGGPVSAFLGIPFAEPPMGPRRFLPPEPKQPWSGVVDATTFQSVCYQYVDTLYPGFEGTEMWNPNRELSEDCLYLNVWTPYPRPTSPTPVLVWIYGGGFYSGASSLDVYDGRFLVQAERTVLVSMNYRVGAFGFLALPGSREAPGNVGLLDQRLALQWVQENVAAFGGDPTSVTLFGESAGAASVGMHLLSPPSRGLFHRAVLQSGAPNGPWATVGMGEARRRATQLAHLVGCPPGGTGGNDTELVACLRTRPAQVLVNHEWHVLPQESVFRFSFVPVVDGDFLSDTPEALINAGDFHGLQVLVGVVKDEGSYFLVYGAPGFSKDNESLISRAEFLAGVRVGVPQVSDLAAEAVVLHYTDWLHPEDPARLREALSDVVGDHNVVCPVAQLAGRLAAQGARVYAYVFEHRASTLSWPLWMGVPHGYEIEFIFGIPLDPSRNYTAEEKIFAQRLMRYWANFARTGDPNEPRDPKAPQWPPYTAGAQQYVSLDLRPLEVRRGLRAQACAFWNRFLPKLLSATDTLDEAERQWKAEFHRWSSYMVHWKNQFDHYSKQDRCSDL
Beta-secretase 1 (Homo sapiens), sequence (P56817 whole entry): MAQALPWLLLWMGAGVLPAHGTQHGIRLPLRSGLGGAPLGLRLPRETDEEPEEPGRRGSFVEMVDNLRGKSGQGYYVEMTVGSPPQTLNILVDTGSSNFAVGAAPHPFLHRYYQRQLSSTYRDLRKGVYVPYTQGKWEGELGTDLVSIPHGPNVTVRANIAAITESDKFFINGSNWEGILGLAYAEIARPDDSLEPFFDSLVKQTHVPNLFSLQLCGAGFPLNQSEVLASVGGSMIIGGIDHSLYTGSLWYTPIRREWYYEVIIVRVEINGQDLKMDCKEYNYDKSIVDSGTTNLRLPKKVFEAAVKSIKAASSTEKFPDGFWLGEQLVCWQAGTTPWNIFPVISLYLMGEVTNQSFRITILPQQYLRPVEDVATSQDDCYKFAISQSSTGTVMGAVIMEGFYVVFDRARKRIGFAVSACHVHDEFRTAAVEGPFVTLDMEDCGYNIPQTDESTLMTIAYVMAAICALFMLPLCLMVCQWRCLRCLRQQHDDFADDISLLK
T1 sequence (P06276 whole entry): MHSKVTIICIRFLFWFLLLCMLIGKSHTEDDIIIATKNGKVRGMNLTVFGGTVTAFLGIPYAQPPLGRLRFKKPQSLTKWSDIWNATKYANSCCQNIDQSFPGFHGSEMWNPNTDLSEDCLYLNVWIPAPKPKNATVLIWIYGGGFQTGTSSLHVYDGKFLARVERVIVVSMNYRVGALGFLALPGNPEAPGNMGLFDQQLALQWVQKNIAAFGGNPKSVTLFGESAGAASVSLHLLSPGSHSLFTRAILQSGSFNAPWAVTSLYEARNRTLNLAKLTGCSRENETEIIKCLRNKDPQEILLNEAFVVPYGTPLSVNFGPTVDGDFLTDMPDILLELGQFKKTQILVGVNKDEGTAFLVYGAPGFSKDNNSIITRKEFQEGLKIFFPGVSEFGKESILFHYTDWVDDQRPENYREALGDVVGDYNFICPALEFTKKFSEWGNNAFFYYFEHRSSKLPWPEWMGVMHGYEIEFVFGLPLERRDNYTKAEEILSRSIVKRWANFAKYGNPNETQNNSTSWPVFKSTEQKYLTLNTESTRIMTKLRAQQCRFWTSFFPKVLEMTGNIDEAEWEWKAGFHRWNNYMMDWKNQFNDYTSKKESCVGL

| Compound | IC50 (Cholinesterase [1]) [µM] | IC50 (Acetylcholinesterase [2]) [µM] | Activity [3] [equiv] | inhibition at 100 µM [4] [%] | IC50 [5] [µM] | IC50 [6] [µM] | Activity (Neural stem cell [7]) | Activity (Neural stem cell [8]) | inhibition at 100 µM [9] [%] | inhibition (Cholinesterase [10]) [%] | inhibition (Acetylcholinesterase [11]) [%] | inhibition [12] [%] | Activity [13] | Activity (SH-SY5Y) |
| --- | --- | --- | --- | --- | --- | --- | --- | --- | --- | --- | --- | --- | --- | --- |
| COc1ccc(/C=C/C(=O)Nc2ccc(CN(C)Cc3ccccc3)cc2)cc1OC | > 10 | 3.98 | 0.4 | – | – | – | – | – | – | – | – | – | – | – |
| COc1ccc(/C=C/C(=O)NCCC2CCN(Cc3ccccc3)CC2)cc1OC | 0.69 | 0.26 | 0.4 | 45 to 55 | > 100 | – | – | – | – | – | – | – | – | – |
| O=C(/C=C/c1ccc(O)c(O)c1)NCCC1CCN(Cc2ccccc2)CC1 | 0.69 | 1.75 | 1 | – | 3.5 | 6 | Active | Active | – | – | – | – | – | – |
| COc1cccc(/C=C/C(=O)NCCC2CCN(Cc3ccccc3)CC2)c1 | 0.98 | 0.75 | – | – | – | > 100 | – | – | 45 to 55 | – | – | – | – | – |
| COc1cc(/C=C/C(=O)Nc2ccc(CN(C)Cc3ccccc3)cc2)ccc1O | – | – | 1.5 | – | – | – | – | – | – | 45 | 33 | 23 to 33 | – | – |
| COc1ccc(/C=C/C(=O)NCCC2CCN(Cc3ccccc3)CC2)cc1 | 0.76 | 0.49 | – | 45 to 55 | – | – | – | – | 45 to 55 | – | – | – | – | – |
| CN(Cc1ccccc1)Cc1ccc(NC(=O)/C=C/c2ccc(O)cc2)cc1 | – | – | 1.8 | – | 29.7 | 29 | – | – | – | 30 | 46 | – | – | – |
| CN(Cc1ccccc1)Cc1ccc(NC(=O)/C=C/c2cccc(O)c2)cc1 | – | 3.49 | 3.2 | 45 to 55 | – | – | – | – | 45 to 55 | 46 | – | – | Non-Toxic | 30 - 35% |
| O=C(/C=C/c1cccc(O)c1)NCCC1CCN(Cc2ccccc2)CC1 | 1.02 | 1.12 | 2.2 | – | – | > 100 | – | – | 45 to 55 | – | – | – | – | – |
| COc1ccc(/C=C/C(=O)NCCC2CCN(Cc3ccccc3)CC2)c(OC)c1 | 4.39 | 0.63 | – | – | > 100 | > 100 | – | – | – | – | – | – | – | – |
| COc1cccc(/C=C/C(=O)Nc2ccc(CN(C)Cc3ccccc3)cc2)c1 | – | 4.67 | 0.6 | – | > 100 | > 100 | – | – | – | 35 | – | 23 to 33 | – | – |
| COc1ccc(/C=C/C(=O)Nc2ccc(CN(C)Cc3ccccc3)cc2)cc1 | – | 5.76 | – | – | > 100 | > 100 | – | – | – | 25 | – | 23 to 33 | – | – |
| O=C(/C=C/c1ccc(O)cc1O)NCCC1CCN(Cc2ccccc2)CC1 | 0.26 | 0.99 | 1.3 | – | 5.5 | 8.3 | – | – | – | – | – | – | – | – |
| COc1cc(/C=C/C(=O)Nc2cccc(CN(C)Cc3ccccc3)c2)ccc1O | 5.89 | 5.99 | 1.4 | – | 4.5 | 7.7 | – | – | – | – | – | 23 to 33 | Non-Toxic | 30 - 35% |
| COc1ccc(/C=C/C(=O)Nc2ccc(CN(C)Cc3ccccc3)cc2)c(OC)c1 | > 10 | 8.73 | 0.5 | – | > 100 | > 100 | – | – | – | – | – | – | – | – |
| O=C(/C=C/c1ccc(O)cc1)NCCC1CCN(Cc2ccccc2)CC1 | 0.93 | 1.01 | 1.7 | – | 57.5 | > 100 | – | – | – | – | – | – | – | – |
| COc1cc(/C=C/C(=O)NCCC2CCN(Cc3ccccc3)CC2)ccc1O | 0.076 | 0.39 | 1.8 | – | 11.4 | 13.1 | – | – | – | – | – | – | Non-Toxic | 30 - 35% |
